The values below come from the RNAGym collection of RNA variant scans (doi:10.1002/anie.201605470).

B1: Osa-1-4 twister ribozyme (parent)
chain: CCGCCUAACACUGCCAAUGCCGGUCCCAAGCCCGGAUAAAAGUGGAGGGGGCGG

The data set covers variants of B1. The data set can be described thus: self-cleavage, relative activity (ratio to wild type); higher = more cleavage; co-transcriptional. The method, boiled down: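 Relative activity is the fraction cleaved divided by that of the wild-type ribozyme. The library came from a DNA template for a 54-nucleotide Oryza sativa twister ribozyme, doped at the 48 positions downstream of the cleavage site with 97 % wild-type base and 1 % of each other base. After 2 h of in vitro transcription at 37 °C with co-transcriptional self-cleavage, the RNA was reverse-transcribed with a template-switching oligonucleotide, amplified by PCR and deep-sequenced, and reads with or without upstream sequence gave the cleavage status.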
In the case of A38U G48C, the self-cleavage was 0.08.

With A38U G48U, the self-cleavage came to 0.08.

With A38U G48A, the self-cleavage worked out at 0.1.

Turning to A38U U24C, the self-cleavage was found to be 0.25.

On to A38U U24G, for which the self-cleavage amounted to 0.03.

Regarding A38U U24A, the self-cleavage came out at 0.14.

As to A38U G13C, the self-cleavage turned out to be 0.03.

For A38U G13U, the self-cleavage came to 0.03.

A38U G13A: the self-cleavage is 0.11.

With A39C C52A, the self-cleavage was 1.

As to A39C C52U, the self-cleavage is 1.06.

For A39C C52G, the self-cleavage turned out to be 0.96.

As for A39C G51C, the self-cleavage is 0.05.

Take A39C G51U: the self-cleavage amounted to 0.21.

As to A39C G51A, the self-cleavage is 0.53.

With A39G A46C, the self-cleavage was 0.05.

For the variant A39G A46G, the self-cleavage amounted to 0.06.

Regarding A39G A46U, the self-cleavage came out at 0.09.

Regarding A38U G30U, the self-cleavage worked out at 0.04.

A38U G30C: the self-cleavage was found to be 0.04.

A38U G30A: the self-cleavage was found to be 0.04.

As for A39C U37G, the self-cleavage turned out to be 0.98.

On to A39C U37C, for which the self-cleavage was found to be 1.02.

Regarding A39C U37A, the self-cleavage came out at 0.92.

A39C U24A: the self-cleavage worked out at 0.05.

As to A39C U24C, the self-cleavage came to 0.06.

Consider A39C U24G, for which the self-cleavage stood at 0.03.

Regarding A39G G23U, the self-cleavage turned out to be 0.07.

In the case of A39G G23A, the self-cleavage came to 0.2.

In the case of A39G G23C, the self-cleavage was 0.07.

Consider A39G C15U, for which the self-cleavage is 0.21.

A39G C15G: the self-cleavage was 0.31.

With A39G C15A, the self-cleavage turned out to be 0.41.

Regarding A39C G34U, the self-cleavage came to 0.42.

Consider A39C G34A, for which the self-cleavage turned out to be 0.63.

On to A39C G34C, for which the self-cleavage turned out to be 0.2.

Consider A38G U24G, for which the self-cleavage is 0.03.

As to A38G U24C, the self-cleavage is 0.32.

Regarding A38G U24A, the self-cleavage is 0.16.

Turning to A38G G54A, the self-cleavage is 0.92.

For A38G G54U, the self-cleavage was determined as 0.94.

For A38G G54C, the self-cleavage came out at 0.94.

For A38U A46G, the self-cleavage is 0.05.

For the variant A38U A46U, the self-cleavage worked out at 0.07.

For A38U A46C, the self-cleavage is 0.06.

Consider A39G C11A, for which the self-cleavage amounted to 0.62.

As for A39G C11U, the self-cleavage was 0.93.

For A39G C11G, the self-cleavage was 0.51.

Take A39G C25A: the self-cleavage was 0.07.

With A39G C25U, the self-cleavage stood at 0.53.

With A39G C25G, the self-cleavage amounted to 0.07.

With A38U G35U, the self-cleavage was determined as 0.89.

For A38U G35A, the self-cleavage came to 0.83.

Take A38U G35C: the self-cleavage turned out to be 0.13.

Consider A38U C27G, for which the self-cleavage was 0.08.

Regarding A38U C27U, the self-cleavage worked out at 0.15.

In the case of A38U C27A, the self-cleavage is 0.14.

Consider A38U C14U, for which the self-cleavage turned out to be 0.22.

As to A38U C14A, the self-cleavage was 0.07.

For the variant A38U C14G, the self-cleavage amounted to 0.11.

Regarding A39G C21A, the self-cleavage turned out to be 0.55.

As to A39G C21G, the self-cleavage worked out at 0.08.

For A39G C21U, the self-cleavage is 1.01.

As for A39C G48U, the self-cleavage came out at 0.05.

As to A39C G48A, the self-cleavage came to 0.06.

With A39C G48C, the self-cleavage amounted to 0.05.

Turning to A38G U18A, the self-cleavage was 0.92.

For the variant A38G U18C, the self-cleavage turned out to be 0.97.

Take A38G U18G: the self-cleavage was 0.84.

As for A38U C33G, the self-cleavage worked out at 0.05.

With A38U C33A, the self-cleavage is 0.1.

Turning to A38U C33U, the self-cleavage turned out to be 0.79.

As to A38U A8U, the self-cleavage came out at 0.25.

As to A38U A8C, the self-cleavage is 0.09.

A38U A8G: the self-cleavage came out at 0.52.

On to A38G U37A, for which the self-cleavage is 1.

As to A38G U37C, the self-cleavage amounted to 1.05.

As to A38G U37G, the self-cleavage stood at 1.

A39G A7U: the self-cleavage came out at 0.08.

Consider A39G A7C, for which the self-cleavage stood at 0.04.

On to A39G A7G, for which the self-cleavage turned out to be 0.31.

Consider A38U C11G, for which the self-cleavage was 0.59.

With A38U C11A, the self-cleavage was 0.78.

On to A38U C11U, for which the self-cleavage was 0.97.

Consider A38U C9U, for which the self-cleavage came out at 0.74.

With A38U C9G, the self-cleavage stood at 0.84.

A38U C9A: the self-cleavage was 0.42.

As for A38U G47C, the self-cleavage came to 0.08.

A38U G47U: the self-cleavage turned out to be 0.19.

As to A38U G47A, the self-cleavage turned out to be 0.18.

In the case of A39C U43C, the self-cleavage came out at 0.16.

A39C U43G: the self-cleavage was 0.16.

Consider A39C U43A, for which the self-cleavage came out at 0.33.

Turning to A38G U43A, the self-cleavage was found to be 0.89.

Consider A38G U43C, for which the self-cleavage worked out at 0.35.

As for A38G U43G, the self-cleavage came to 0.62.

With A38U G45C, the self-cleavage is 0.06.

On to A38U G45U, for which the self-cleavage stood at 0.09.

With A38U G45A, the self-cleavage turned out to be 0.23.

Consider A38U G53C, for which the self-cleavage amounted to 0.09.

Consider A38U G53U, for which the self-cleavage stood at 0.27.

With A38U G53A, the self-cleavage was found to be 0.81.

For the variant A38U U43A, the self-cleavage stood at 0.95.

For the variant A38U U43C, the self-cleavage turned out to be 0.39.

Regarding A38U U43G, the self-cleavage was 0.47.

Regarding A38U G34C, the self-cleavage came out at 0.5.

Turning to A38U G34A, the self-cleavage worked out at 0.78.

As for A38U G34U, the self-cleavage came to 0.77.

A39C A41G: the self-cleavage was 0.23.

For A39C A41C, the self-cleavage was 0.37.

For the variant A39C A41U, the self-cleavage worked out at 0.96.

A39C C26A: the self-cleavage was determined as 0.04.

On to A39C C26U, for which the self-cleavage is 0.35.

On to A39C C26G, for which the self-cleavage turned out to be 0.07.

A39C C9G: the self-cleavage worked out at 0.34.

As to A39C C9A, the self-cleavage amounted to 0.28.

Turning to A39C C9U, the self-cleavage worked out at 0.55.

As for A39G C52A, the self-cleavage was 0.97.

With A39G C52G, the self-cleavage stood at 0.98.

A39G C52U: the self-cleavage is 1.04.

As for A38G U12C, the self-cleavage was found to be 0.42.

As to A38G U12A, the self-cleavage was determined as 0.88.

Take A38G U12G: the self-cleavage is 0.41.

On to A38U C26U, for which the self-cleavage was 0.92.

For the variant A38U C26A, the self-cleavage came out at 0.04.

Take A38U C26G: the self-cleavage stood at 0.09.

A38U C15U: the self-cleavage was 0.21.

As to A38U C15A, the self-cleavage amounted to 0.23.

Consider A38U C15G, for which the self-cleavage turned out to be 0.25.

For the variant A39C G49A, the self-cleavage came to 0.07.

Take A39C G49C: the self-cleavage came to 0.06.

On to A39C G49U, for which the self-cleavage was 0.06.

For the variant A39G A8U, the self-cleavage came out at 0.17.

With A39G A8G, the self-cleavage stood at 0.35.

A39G A8C: the self-cleavage came out at 0.08.

Turning to A38U C25U, the self-cleavage worked out at 0.9.

In the case of A38U C25G, the self-cleavage turned out to be 0.09.

As to A38U C25A, the self-cleavage was 0.07.

In the case of A39C C32U, the self-cleavage is 0.08.

For the variant A39C C32A, the self-cleavage turned out to be 0.08.

As for A39C C32G, the self-cleavage is 0.1.

Regarding A39C, the self-cleavage worked out at 0.99.

With A39G, the self-cleavage was 1.

With A39G C31A, the self-cleavage is 0.03.

For A39G C31U, the self-cleavage is 0.56.

For the variant A39G C31G, the self-cleavage was 0.1.

In the case of A39C C31U, the self-cleavage came out at 0.53.

In the case of A39C C31G, the self-cleavage turned out to be 0.08.

On to A39C C31A, for which the self-cleavage worked out at 0.04.

For the variant A39G C32U, the self-cleavage is 0.1.

A39G C32G: the self-cleavage came out at 0.14.

Take A39G C32A: the self-cleavage turned out to be 0.08.

Regarding A39G G34A, the self-cleavage was determined as 0.8.

For the variant A39C C25G, the self-cleavage amounted to 0.06.

For A39C C25A, the self-cleavage is 0.06.

Turning to A39C C25U, the self-cleavage worked out at 0.33.

Turning to A38U G19C, the self-cleavage amounted to 0.04.

For A38U G19A, the self-cleavage turned out to be 0.57.

Regarding A38U G19U, the self-cleavage stood at 0.22.

With A38U A39C, the self-cleavage stood at 0.96.

Take A38U A39G: the self-cleavage was found to be 0.64.

For the variant A38U A39U, the self-cleavage was determined as 0.97.

In the case of A38U G23C, the self-cleavage came to 0.07.

With A38U G23A, the self-cleavage is 0.33.

In the case of A38U G23U, the self-cleavage was 0.07.

Regarding A39C A8G, the self-cleavage is 0.23.

Turning to A39C A8C, the self-cleavage was 0.09.
